# Source: publication PMC12502093 (RSC Advances, 2025)
# Tests used:
# [1] = system: MCF7 cells; assay: Neutral red uptake cytotoxicity assay, MCF7; assay type: cell-based, human; conditions: for IC50: Homo sapiens, MCF7, 48 h, read-out: IC50 (μM) MCF7; for (SI) MCF7, selectivity index: SI = IC50 MDCK cell/IC50 MCF7 cell
# How it was run: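 Neutral red uptake. Log-phase cells were grown in DMEM with 10% FBS at 37 °C, 5% CO2, at 10^4 cells/well. They were exposed 48 h to 12.5, 25, 50 and 100 μM test compound (DMSO final <0.2%), then given neutral red medium for 2 h and washed with DPBS. Dye was extracted with 1% acetic acid/50% ethanol and read at 450/630 nm. IC50 came from log concentration versus intensity, three runs averaged. SI = MDCK IC50 / MCF7 IC50.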
# [2] = system: IL6; assay: qRT-PCR gene expression in MCF7 cells: IL6; assay type: cell-based, human; conditions: compound at IC50, 48 h, relative to β-Actin, vs control
# How it was run: (§1)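 MCF7 cells (3 × 10^4 per well) were treated 48 h with test compound. Total RNA was column-extracted and reverse-transcribed to first-strand cDNA. SYBR Green qPCR ran 95 °C 10 min, then 40 cycles of 95 °C 15 s, 60 °C 30 s, 72 °C 30 s. Expression was normalised to β-Actin by 2−ΔΔCT relative to untreated control. Data are mean ± SEM; Student's t-test, P < 0.05.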
# [3] = system: JAK2; assay: qRT-PCR gene expression in MCF7 cells: JAK2; assay type: cell-based, human; conditions: compound at IC50, 48 h, relative to β-Actin, vs control
# How it was run: as §1
# [4] = system: STAT3; assay: qRT-PCR gene expression in MCF7 cells: STAT3; assay type: cell-based, human; conditions: compound at IC50, 48 h, relative to β-Actin, vs control
# How it was run: as §1
# [5] = system: BCL2; assay: qRT-PCR gene expression in MCF7 cells: BCL2; assay type: cell-based, human; conditions: compound at IC50, 48 h, relative to β-Actin, vs control
# How it was run: as §1
# [6] = system: BAX; assay: qRT-PCR gene expression in MCF7 cells: BAX; assay type: cell-based, human; conditions: compound at IC50, 48 h, relative to β-Actin, vs control
# How it was run: as §1
# [7] = system: Cyclin D1; assay: qRT-PCR gene expression in MCF7 cells: Cyclin D1; assay type: cell-based, human; conditions: compound at IC50, 48 h, relative to β-Actin, vs control
# How it was run: as §1
# [8] = system: c-MYC; assay: qRT-PCR gene expression in MCF7 cells: c-MYC; assay type: cell-based, human; conditions: compound at IC50, 48 h, relative to β-Actin, vs control
# How it was run: as §1
# [9] = system: S. aureus ATCC 25923; assay: Agar well diffusion test; assay type: cell-based; conditions: AWDT; for Zone of inhibition, inhibition scale: S. aureus ATCC 25923; for Zone of inhibition: S. aureus ATCC 25923, average of triplicate
# How it was run: (§2)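 Agar well diffusion. Test compounds were placed in wells on agar inoculated with the reference strain or isolate. After incubation, inhibition zone diameters were measured in mm with a caliper. Runs were in triplicate and the zone averaged. Scale: 0 = no inhibition; 0–6 mm (−); 7–11 mm (+); 12–14 mm (++); 15–17 mm (+++).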
# [10] = system: E. coli O157 ATCC 700728; assay: Agar well diffusion test; assay type: cell-based; conditions: AWDT; for Zone of inhibition: E. coli O157 ATCC 700728, average of triplicate; for Zone of inhibition, inhibition scale: E. coli O157 ATCC 700728
# How it was run: as §2
# [11] = system: C. albicans ATCC 10231; assay: Agar well diffusion test; assay type: cell-based; conditions: AWDT; for Zone of inhibition, inhibition scale: C. albicans ATCC 10231; for Zone of inhibition: C. albicans ATCC 10231, average of triplicate
# [12] = system: A. flavus isolate; assay: Agar well diffusion test; assay type: cell-based; conditions: AWDT; for Zone of inhibition: average of triplicate
# How it was run: as §2
# [13] = system: C. albicans ATCC 10231; assay: Minimum inhibitory concentration, C. albicans; assay type: cell-based; conditions: Candida albicans, ATCC10231, read-out: MIC (mg mL^−1)
# How it was run: (§3)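 MIC was determined by a previously reported method for compounds selected from the well-diffusion screen and is expressed in mg mL−1. […] For C. albicans, 100 μL of negative cells went onto potato dextrose agar at 25 °C/72 h.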
# [14] = biological target: STAT3 (Homo sapiens, UniProt P40763); assay: STAT3 tyrosine phosphorylation inhibition; assay type: biochemical; conditions: for IC50: STAT3 phosphorylation IC50 (μM) (mean ± SD), ELISA, eight dilutions 100-0.03 μM
# Chain of STAT3 (Homo sapiens, UniProt P40763) (P40763 whole entry): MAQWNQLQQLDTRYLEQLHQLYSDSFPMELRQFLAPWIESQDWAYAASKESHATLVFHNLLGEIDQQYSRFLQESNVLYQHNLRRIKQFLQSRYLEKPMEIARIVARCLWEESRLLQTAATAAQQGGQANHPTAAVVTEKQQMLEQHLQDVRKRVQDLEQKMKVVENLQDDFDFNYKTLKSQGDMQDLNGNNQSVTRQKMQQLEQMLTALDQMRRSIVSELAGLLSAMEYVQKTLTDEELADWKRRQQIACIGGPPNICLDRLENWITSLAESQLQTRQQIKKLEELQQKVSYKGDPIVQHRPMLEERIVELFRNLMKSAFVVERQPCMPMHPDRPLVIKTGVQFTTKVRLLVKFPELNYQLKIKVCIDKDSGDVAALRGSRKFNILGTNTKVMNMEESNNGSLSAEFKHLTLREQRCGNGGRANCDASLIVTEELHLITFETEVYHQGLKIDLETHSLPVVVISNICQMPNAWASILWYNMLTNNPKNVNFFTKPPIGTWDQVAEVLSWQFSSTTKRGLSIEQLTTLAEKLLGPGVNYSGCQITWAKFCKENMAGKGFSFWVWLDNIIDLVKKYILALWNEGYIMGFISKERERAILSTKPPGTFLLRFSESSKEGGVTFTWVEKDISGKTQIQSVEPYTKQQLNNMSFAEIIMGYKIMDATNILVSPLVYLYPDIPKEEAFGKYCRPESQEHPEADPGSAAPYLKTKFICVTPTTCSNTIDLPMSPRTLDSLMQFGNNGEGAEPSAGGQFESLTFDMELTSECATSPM
# [15] = system: E. coli O157 ATCC 700728; assay: Minimum inhibitory concentration, E. coli; assay type: cell-based; conditions: Escherichia coli, ATCC700728, read-out: MIC (mg mL^−1)
# How it was run: as §3
# [16] = biological target: T1, E. coli DNA gyrase (Escherichia coli, UniProt P0AES6); assay: E. coli DNA gyrase supercoiling assay; assay type: biochemical
# How it was run: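 Commercial kit assay of E. coli DNA gyrase supercoiling. Relaxed plasmid DNA is the substrate, and relaxed and supercoiled forms are separated by agarose gel electrophoresis. Test compounds were dissolved in DMSO and added at different concentrations to derive IC50.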
# [17] = biological target: T1, E. coli DNA gyrase; assay: E. coli DNA gyrase ATPase assay; assay type: biochemical
# [18] = biological target: T2, E. coli topoisomerase IV (Escherichia coli, UniProt P20083); assay: E. coli topoisomerase IV cleavage assay; assay type: biochemical
# T2 sequence (P20083 whole entry): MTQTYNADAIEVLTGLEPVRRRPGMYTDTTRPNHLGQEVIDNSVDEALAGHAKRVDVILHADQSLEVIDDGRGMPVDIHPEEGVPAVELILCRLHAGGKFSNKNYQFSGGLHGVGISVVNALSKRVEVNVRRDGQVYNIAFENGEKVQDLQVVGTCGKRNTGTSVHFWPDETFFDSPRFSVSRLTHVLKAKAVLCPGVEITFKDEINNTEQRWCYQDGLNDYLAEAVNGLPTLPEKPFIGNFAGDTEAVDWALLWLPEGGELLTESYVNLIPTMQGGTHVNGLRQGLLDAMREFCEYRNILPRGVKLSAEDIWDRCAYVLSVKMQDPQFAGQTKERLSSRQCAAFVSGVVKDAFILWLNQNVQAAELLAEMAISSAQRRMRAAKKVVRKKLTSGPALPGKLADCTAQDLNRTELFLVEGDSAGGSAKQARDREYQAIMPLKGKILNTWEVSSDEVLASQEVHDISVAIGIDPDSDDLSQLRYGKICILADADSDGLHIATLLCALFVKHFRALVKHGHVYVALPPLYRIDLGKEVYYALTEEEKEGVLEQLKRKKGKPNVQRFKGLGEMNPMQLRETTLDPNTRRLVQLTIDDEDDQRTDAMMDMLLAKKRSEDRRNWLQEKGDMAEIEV
# T2 sequence (P0AFI2 whole entry partner): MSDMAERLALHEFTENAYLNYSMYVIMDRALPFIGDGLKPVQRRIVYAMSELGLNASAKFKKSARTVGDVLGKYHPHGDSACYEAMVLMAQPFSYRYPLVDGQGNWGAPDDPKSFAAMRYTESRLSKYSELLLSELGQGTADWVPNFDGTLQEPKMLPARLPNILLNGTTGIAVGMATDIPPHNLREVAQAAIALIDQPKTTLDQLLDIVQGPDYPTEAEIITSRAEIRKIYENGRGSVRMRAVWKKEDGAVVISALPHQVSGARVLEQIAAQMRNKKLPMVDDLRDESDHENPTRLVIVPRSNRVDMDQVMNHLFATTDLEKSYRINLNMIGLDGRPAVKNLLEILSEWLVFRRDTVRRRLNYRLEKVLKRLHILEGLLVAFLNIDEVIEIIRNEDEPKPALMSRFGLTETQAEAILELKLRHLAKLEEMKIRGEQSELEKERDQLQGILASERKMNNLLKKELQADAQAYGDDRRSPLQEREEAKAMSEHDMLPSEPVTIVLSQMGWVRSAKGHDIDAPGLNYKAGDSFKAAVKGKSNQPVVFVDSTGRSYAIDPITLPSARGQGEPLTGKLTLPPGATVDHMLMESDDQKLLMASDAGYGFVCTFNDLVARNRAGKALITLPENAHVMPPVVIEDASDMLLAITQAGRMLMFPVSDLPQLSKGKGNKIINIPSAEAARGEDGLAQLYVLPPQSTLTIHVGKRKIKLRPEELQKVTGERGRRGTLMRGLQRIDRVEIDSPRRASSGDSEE
# [19] = biological target: T2, E. coli topoisomerase IV; assay: E. coli topoisomerase IV ATPase assay; assay type: biochemical
SMILES,IC50 [1],"(SI) MCF7, selectivity index [1]",IL6 gene expression level [2],JAK2 gene expression level [3],STAT3 gene expression level [4],BCL2 gene expression level [5],c-MYC gene expression level [8],"Zone of inhibition, inhibition scale [9]",Zone of inhibition [9],Zone of inhibition [10],"Zone of inhibition, inhibition scale [11]",Zone of inhibition [11],"Zone of inhibition, inhibition scale [12]",Zone of inhibition [12],MIC [13],also measured
"CC(=O)c1ccc2cc(S(=O)(=O)Nc3ccccn3)ccc2c1 [Compound 5i, 6-Acetyl-N-(pyridin-2-yl)naphthalene-2-sulfonamide]",41.6 µM,2.13,significant decrease,significant decrease,significant decrease,significant decrease,significant decrease,− (0–6 mm (−)),0 mm,11 mm,+ (7–11 mm (+)),14 mm,− (0–6 mm (−)),0 mm,40000 µg/mL,BAX gene expression level [6]: significant increase; Cyclin D1 gene expression level [7]: significant decrease; IC50 [14]: 8.58 ± 0.9 µM
"CC(=O)c1ccc2cc(S(=O)(=O)Nc3cccnc3)ccc2c1 [Compound 5j, 6-Acetyl-N-(pyridin-3-yl)naphthalene-2-sulfonamide]",,,,,,,,− (0–6 mm (−)),0 mm,16 mm,+++ (15–17 mm (+++)),16 mm,+ (7–11 mm (+)),7 mm,10000 µg/mL,MIC [15]: 20 mg/mL
"COc1cccc2c1C(=O)c1c(O)c3c(c(O)c1C2=O)C[C@@](O)(C(=O)CO)C[C@@H]3O[C@H]1C[C@H](N)[C@H](O)[C@H](C)O1 [Doxorubicin, reference compound]",22.8 µM,3.07,significantly decreasing,significantly decreasing,significantly decreasing,significantly decreasing,significantly decreasing,,,,,,,,,BAX gene expression level [6]: significantly raised; Cyclin D1 gene expression level [7]: significantly decreasing
"CC(=O)c1ccc2cc(S(=O)(=O)Nc3ccc(F)cc3)ccc2c1 [Compound 5b, 6-Acetyl-N-(4-fluorophenyl)naphthalene-2-sulfonamide]",40.1 µM,2.33,significant decrease,significant decrease,significant decrease,significant decrease,significant decrease,− (0–6 mm (−)),0 mm,15 mm,+++ (15–17 mm (+++)),15 mm,− (0–6 mm (−)),0 mm,10000 µg/mL,"BAX gene expression level [6]: significant increase; Cyclin D1 gene expression level [7]: significant decrease; MIC [15]: 10 mg/mL; IC50 [14]: 3.59 ± 0.7 µM; Potency as STAT3 inhibitor relative to lead compound I ([14]; higher potency than compound I): approximately 2 fold; IC50 [16]: 20.6 µM; IC50 [17]: 3.58 µM; IC50 [18]: 15.4 µM; Potency relative to norfloxacin, topoisomerase IV cleavage assay ([18]; E. coli, more potent than norfloxacin): 1.5 fold; IC50 [19]: 3.49 µM"
"CCn1cc(C(=O)O)c(=O)c2cc(F)c(N3CCNCC3)cc21 [Nor, norfloxacin, reference compound]",,,,,,,,,,,,,,,,IC50 [16]: 11.1 µM; IC50 [18]: 25.8 µM
"CC(=O)c1ccc2cc(S(=O)(=O)Nc3ccccc3C)ccc2c1 [Compound 5f, 6-Acetyl-N-(o-tolyl)naphthalene-2-sulfonamide]",,,,,,,,− (0–6 mm (−)),0 mm,11 mm,+ (7–11 mm (+)),12 mm,− (0–6 mm (−)),0 mm,,
"CC(=O)c1ccc2cc(S(=O)(=O)Nc3ccccc3Cl)ccc2c1 [Compound 5c, 6-Acetyl-N-(2-chlorophenyl)naphthalene-2-sulfonamide]",,,,,,,,− (0–6 mm (−)),0 mm,12 mm,+++ (15–17 mm (+++)),16 mm,− (0–6 mm (−)),0 mm,20000 µg/mL,"Zone of inhibition, inhibition scale [10]: ++ (12–14 mm (++))"
"CC(=O)c1ccc2cc(S(=O)(=O)Nc3ccccc3)ccc2c1 [Compound 5a, 6-Acetyl-N-phenylnaphthalene-2-sulfonamide]",42.1 µM,2.15,significantly decreased,significantly decreased,significantly decreased,significantly decreased,significantly decreased,− (0–6 mm (−)),0 mm,,++ (12–14 mm (++)),12 mm,− (0–6 mm (−)),0 mm,,IC50 [14]: 7.87 ± 0.74 µM
"COc1ccc(NS(=O)(=O)c2ccc3cc(C(C)=O)ccc3c2)cc1 [Compound 5g, 6-Acetyl-N-(4-methoxyphenyl)naphthalene-2-sulfonamide]",,,,,,,,− (0–6 mm (−)),0 mm,12 mm,+ (7–11 mm (+)),10 mm,− (0–6 mm (−)),0 mm,,"Zone of inhibition, inhibition scale [10]: ++ (12–14 mm (++))"
"CC(=O)c1ccc2cc(S(=O)(=O)NCc3ccccc3)ccc2c1 [Compound 5h, 6-Acetyl-N-benzylnaphthalene-2-sulfonamide]",,,,,,,,++ (12–14 mm (++)),14 mm,10 mm,+ (7–11 mm (+)),7 mm,+ (7–11 mm (+)),10 mm,,
"CC(=O)c1ccc2cc(S(=O)(=O)Nc3cccc(Cl)c3)ccc2c1 [Compound 5d, 6-Acetyl-N-(3-chlorophenyl)naphthalene-2-sulfonamide]",,,,,,,,− (0–6 mm (−)),0 mm,10 mm,+ (7–11 mm (+)),15 mm,− (0–6 mm (−)),0 mm,10000 µg/mL,
